Calls of active or inactive are those of the source. No cut-off for these calls is given here.
How the values were obtained:
Rattus norvegicus [1] = assay: Inhibition of rat passive cutaneous anaphylaxis at 1.0 mg/kg dose after intraperitoneal administration; format: functional; settings: ip
How it was run: (§1)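 Rats were sensitized by intradermal injection of antiserum dilutions at several back sites. Drug was suspended in 1% gum tragacanth in saline and given po or ip 10–15 min before challenge with iv ovalbumin (1 mg in 1 mL saline with 0.25% Evans blue). At 30 min the wheal's mean orthogonal diameter was measured. Diameter was plotted against antiserum level and extrapolated to zero. Five rats per group.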

Rattus norvegicus [2] = assay: Inhibition of rat passive cutaneous anaphylaxis at 5.0 mg/kg dose after intraperitoneal administration; format: functional; settings: ip; how it was run: as §1
Rattus norvegicus [3] = assay: Inhibition of rat passive cutaneous anaphylaxis at 5.0 mg/kg dose after peroral administration; format: functional; settings: route oral; how it was run: as §1
Rattus norvegicus [4] = assay: The compound was tested for inhibition of rat passive cutaneous anaphylaxis at 1 mg/kg dose after iv administration; format: functional
How it was run: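 Rat PCA by the iv route. Antiserum dilutions were injected intradermally on the back 48 h before iv challenge with 1 mg ovalbumin in 1 mL saline plus 0.25% Evans blue. Compound was dissolved, if needed, in slight molar excess NaHCO3 and diluted into the antigen solution. Wheal diameter was read at 30 min and extrapolated to zero antiserum by least squares. Groups of five.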

Rattus norvegicus [5] = assay: The compound was tested for inhibition of rat passive cutaneous anaphylaxis at 2.0 mg/kg dose after peroral administration; format: functional; settings: route oral; how it was run: as §1
Rattus norvegicus [6] = assay: The compound was tested for inhibition of rat passive cutaneous anaphylaxis at 10 mg/kg dose after intraperitoneal administration; format: functional; settings: ip
Rattus norvegicus [7] = assay: The compound was tested for inhibition of rat passive cutaneous anaphylaxis at 2.0 mg/kg dose after intraperitoneal administration; format: functional; settings: ip
Rattus norvegicus [8] = assay: The compound was tested for inhibition of rat passive cutaneous anaphylaxis at 5.0 mg/kg dose after peroral administration; O means inactive; format: functional, organism-based; set-up: dose 5 mg/kg; how it was run: as §1
Rattus norvegicus [9] = assay: The compound was tested for inhibition of rat passive cutaneous anaphylaxis at 1.0 mg/kg dose after peroral administration; format: functional; settings: route oral; how it was run: as §1

Row | Structure (SMILES) | inhibition in vivo at 1 mg/kg (Rattus norvegicus [1]) [%] | inhibition in vivo at 5 mg/kg (Rattus norvegicus [2]) [%] | inhibition in vivo at 5 mg/kg (Rattus norvegicus [3]) [%] | also measured
1 | O=c1cc(-c2nn[nH]n2)oc2c3ccccc3n(-c3ccccc3)c12 | 61 | 100 | 32 | –
2 | CCn1c2ccccc2c2oc(C(=O)O)cc(=O)c21 | 0 | – | – | inhibition in vivo at 1 mg/kg (Rattus norvegicus [4]): 100%; inhibition in vivo at 2 mg/kg (Rattus norvegicus [5]): 22%
3 | Cc1ccc2c(c1)c1oc(C(=O)Nc3nn[nH]n3)cc(=O)c1n2C | 33 | 100 | 0 | –
4 | Cn1c2ccc([N+](=O)[O-])cc2c2oc(C(=O)O)cc(=O)c21 | 1 | 100 | 0 | –
5 | Cn1c2ccc(Cl)cc2c2oc(C(=O)O)cc(=O)c21 | – | 23 | 2 | –
6 | Cc1ccc2c(c1)c1oc(C(=O)O)cc(=O)c1n2C | 18 | – | – | inhibition in vivo at 2 mg/kg (Rattus norvegicus [5]): 11%
7 | O=C(Nc1nn[nH]n1)c1cc(=O)c2c(o1)c1ccccc1n2-c1ccccc1 | – | 0 | 7 | –
8 | Cn1c2ccccc2c2oc(-c3nn[nH]n3)cc(=O)c21 | 87 | 100 | 39 | –
9 | CCn1c2ccccc2c2oc(-c3nn[nH]n3)cc(=O)c21 | 100 | 100 | 70 | –
10 | CCn1c2ccccc2c2oc(C(=O)Nc3nn[nH]n3)cc(=O)c21 | 12 | 100 | 1 | –
11 | O=C(O)c1cc(=O)c2c(OCC(O)COc3cccc4oc(C(=O)O)cc(=O)c34)cccc2o1 [CROMOLYN SODIUM] | – | – | – | inhibition in vivo at 10 mg/kg (Rattus norvegicus [6]): 89%; inhibition in vivo at 2 mg/kg (Rattus norvegicus [7]): 50%; inhibition (Rattus norvegicus [8]): inactive
12 | Cc1ccc2c(c1)c1oc(-c3nn[nH]n3)cc(=O)c1n2C | 25 | 100 | 56 | –
13 | Cn1c2ccccc2c2oc(C(=O)Nc3nn[nH]n3)cc(=O)c21 | 28 | 100 | 0 | –
14 | Cn1c2ccc(Cl)cc2c2oc(-c3nn[nH]n3)cc(=O)c21 | 46 | 100 | 33 | –
15 | O=C(O)c1cc(=O)c2c(o1)c1ccccc1n2-c1ccccc1 | 13 | – | – | inhibition in vivo at 1 mg/kg (Rattus norvegicus [4]): 100%; inhibition in vivo at 2 mg/kg (Rattus norvegicus [5]): 0%
16 | Cn1c2c([N+](=O)[O-])cc([N+](=O)[O-])cc2c2oc(C(=O)Nc3nn[nH]n3)cc(=O)c21 | – | 48 | – | –
17 | Cn1c2ccccc2c2oc(C(=O)O)cc(=O)c21 | 30 | 100 | 96 | –
18 | Cn1c2ccc([N+](=O)[O-])cc2c2oc(C(=O)Nc3nn[nH]n3)cc(=O)c21 | 42 | 100 | – | inhibition in vivo at 1 mg/kg (Rattus norvegicus [9]): 15%
19 | Cn1c2c([N+](=O)[O-])cc([N+](=O)[O-])cc2c2oc(C(=O)O)cc(=O)c21 | – | 0 | 0 | –
20 | O=C1c2ccccc2S(=O)(=O)c2cc(-c3nn[nH]n3)ccc21 [DOXANTRAZOLE] | 33 | – | 50 | inhibition in vivo at 10 mg/kg (Rattus norvegicus [6]): 97%
21 | Cn1c2ccc(Cl)cc2c2oc(C(=O)Nc3nn[nH]n3)cc(=O)c21 | 38 | 100 | 6 | –

Source: ChEMBL document CHEMBL1121614, “Synthesis and antiallergy activity of 4-oxopyrano[3,2-b]indoles” (1980)
